Data reported in ChEMBL document CHEMBL3259588, “Anti-inflammatory drimane sesquiterpene lactones from an Aspergillus species” (Bioorg Med Chem, 2014).
Values belong to the compound of their own block, whether it stands above or below them. Active and inactive are the calls of the source. The rule behind the calls is not given here.

Key:
Assay type in all cases: cell-based
DLD-1 [1] = assay: Inhibition of TNF-alpha/IFN-gamma/IL-1beta-induced human CXCL10 (972 bp) promoter activity expressed in human DLD1 cells up to 260 uM after 24 hrs by […]-driven luciferase reporter assay
Summary of the method: (§1)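 DLD-1 in 24-well plates, switched to 0.5% FCS without antibiotics a day before lipofection (Lipofectamine 2000, 0.8 µg plasmid) with 972 bp CXCL10 promoter, NF-κB, GAS/Stat1 or ISRE luciferase reporters plus pRL-CMV. Stimulated 24 h with 10 ng/mL TNF-α, 10 ng/mL IFN-γ, 5 ng/mL IL-1β ± compound; Dual-Glo firefly/Renilla read. Stimulation-only = 100%; mean ± SEM, ≥3 experiments.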

DLD-1 [2] = assay: Inhibition of TNF-alpha/IFN-gamma/IL-1beta-induced human CXCL10 (972 bp) promoter activity expressed in human DLD1 cells up to 260 uM after 24 hrs by luciferase reporter assay relative to untreated-control; summary of the method: as §1
[3] = target: T1, Nuclear factor NF-kappa-B complex (Homo sapiens) (UniProt Q00653+P19838+Q04206); assay: Inhibition of NF-kappaB (unknown origin)-induced human CXCL10 (972 bp) promoter activity expressed in TNF-alpha/IFN-gamma/IL-1beta-stimulated human DLD1 cells up to 260 uM after 24 hrs by luciferase reporter assay; conditions: DLD-1; summary of the method: as §1
[4] = target: T2, Signal transducer and activator of transcription 1-alpha/beta (Homo sapiens) (UniProt P42224); assay: Inhibition of Stat1 (unknown origin)-induced human CXCL10 (972 bp) promoter activity expressed in TNF-alpha/IFN-gamma/IL-1beta-stimulated human DLD1 cells up to 260 uM after 24 hrs by luciferase reporter assay; conditions: DLD-1; summary of the method: as §1
T2 sequence (whole entry): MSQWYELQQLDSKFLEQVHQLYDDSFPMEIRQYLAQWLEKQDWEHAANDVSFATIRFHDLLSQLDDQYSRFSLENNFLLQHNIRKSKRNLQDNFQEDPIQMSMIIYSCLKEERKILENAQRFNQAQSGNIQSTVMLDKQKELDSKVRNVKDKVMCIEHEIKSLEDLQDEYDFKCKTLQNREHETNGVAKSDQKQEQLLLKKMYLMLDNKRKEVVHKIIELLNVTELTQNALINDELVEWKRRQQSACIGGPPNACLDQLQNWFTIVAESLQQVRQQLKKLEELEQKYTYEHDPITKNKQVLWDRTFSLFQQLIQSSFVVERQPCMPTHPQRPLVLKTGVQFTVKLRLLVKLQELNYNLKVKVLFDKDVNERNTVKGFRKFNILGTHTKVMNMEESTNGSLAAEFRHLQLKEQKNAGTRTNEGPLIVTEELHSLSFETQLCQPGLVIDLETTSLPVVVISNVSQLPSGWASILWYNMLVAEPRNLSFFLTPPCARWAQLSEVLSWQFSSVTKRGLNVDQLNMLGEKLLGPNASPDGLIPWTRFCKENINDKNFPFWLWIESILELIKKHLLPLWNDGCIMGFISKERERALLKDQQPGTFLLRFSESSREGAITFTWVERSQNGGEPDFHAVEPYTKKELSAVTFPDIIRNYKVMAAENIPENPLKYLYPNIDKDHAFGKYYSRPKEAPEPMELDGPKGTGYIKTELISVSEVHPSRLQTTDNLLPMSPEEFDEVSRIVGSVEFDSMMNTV

DLD-1 [5] = assay: Inhibition of TNF-alpha/IFN-gamma/IL-1beta-induced human CXCL10 (972 bp) promoter activity expressed in human DLD1 cells assessed as reduction in CXCL10 expression pretreated at 27.5 uM for 1 hr prior to 16 hrs cytokine challenge by proteome profiling method relative to untreated-control
Summary of the method: (§2)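 DLD-1 starved 16 h in 0.5% FCS, seeded 5×10^6 cells/mL, pretreated 1 h with compound, then stimulated 16 h with 10 ng/mL TNF-α, 10 ng/mL IFN-γ, 5 ng/mL IL-1β. Supernatant cytokines/chemokines detected on Human Cytokine Array Panel A antibody array.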

DLD-1 [6] = assay: Inhibition of TNF-alpha/IFN-gamma/IL-1beta-induced human CXCL10 (972 bp) promoter activity expressed in human DLD1 cells assessed as reduction in TNF-alpha expression pretreated at 27.5 uM for 1 hr prior to 16 hrs cytokine challenge by proteome profiling method relative to untreated-control; summary of the method: as §2
DLD-1 [7] = assay: Inhibition of TNF-alpha/IFN-gamma/IL-1beta-induced human CXCL10 (972 bp) promoter activity expressed in human DLD1 cells assessed as reduction in CXCL10 expression pretreated at 131.5 uM for 1 hr prior to 16 hrs cytokine challenge by proteome profiling method relative to untreated-control; summary of the method: as §2
[8] = target: T2, Signal transducer and activator of transcription 1-alpha/beta (Homo sapiens); assay: Inhibition of Stat1 (unknown origin) expressed in human DLD1 cells assessed as reduction in iNOS gene expression pretreated at 13.75 uM for 1 hr by RT-PCR method relative to untreated-control; conditions: DLD-1
Summary of the method: (§3)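 DLD-1 seeded 5×10^5 cells/mL, grown 24 h, starved 16 h in 0.5% FCS, pretreated with compound 1 h, then stimulated with 10 ng/mL TNF-α, 10 ng/mL IFN-γ, 5 ng/mL IL-1β for 5 h. tnf-α, il-1β, inos mRNA by two-step qRT-PCR, Pfaffl relative quantification, normalised to gapdh; stimulated-untreated control = 100%. Mean ± SEM, three independent experiments.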

DLD-1 [9] = assay: Inhibition of TNF-alpha/IFN-gamma/IL-1beta-induced human CXCL10 (972 bp) promoter activity expressed in human DLD1 cells assessed as CXCL10 gene expression at 27.5 uM after 5 hrs by RT-PCR method relative to untreated-control
Summary of the method: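 Cells starved 16 h (0.5% FCS), compound pretreatment 1 h, then TNF-α 10 ng/mL/IFN-γ 10 ng/mL/IL-1β 5 ng/mL for 5 h. Total RNA analysed by two-step qRT-PCR for cxcl10, gapdh-corrected (Pfaffl); induced vs uninduced and treated-induced vs untreated-induced (100%).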

[10] = target: T1, Nuclear factor NF-kappa-B complex (Homo sapiens); assay: Inhibition of NF-kappaB (unknown origin) expressed human DLD1 cells assessed as reduction in IL1-beta gene expression pretreated at 13.75 uM for 1 hr by RT-PCR method relative to untreated-control; conditions: DLD-1; summary of the method: as §3
[11] = (§4) Inhibition of TNF-alpha/IFN-gamma/IL-1beta-induced human CXCL10 (972 bp) promoter activity expressed in human DLD1 cells after 24 hrs by luciferase reporter assay; conditions: DLD-1, 24 h; summary of the method: as §1
DLD-1 [12] = assay: as §4; summary of the method: as §1
DLD-1 [13] = assay: Inhibition of TNF-alpha/IFN-gamma/IL-1beta-induced human CXCL10 (972 bp) promoter activity expressed in human DLD1 cells assessed as reduction in IL1-beta expression pretreated at 27.5 uM for 1 hr prior to 16 hrs cytokine challenge by proteome profiling method relative to untreated-control; summary of the method: as §2
[14] = Inhibition of TNF-alpha/IFN-gamma/IL-1beta-induced human CXCL10 (972 bp) promoter activity expressed in human DLD1 cells after 24 hrs by […]-driven luciferase reporter assay; conditions: DLD-1, 24 h; summary of the method: as §1
[15] = target: T2, Signal transducer and activator of transcription 1-alpha/beta (Homo sapiens); assay: Inhibition of Stat1 (unknown origin)-induced human CXCL10 (972 bp) promoter activity expressed in TNF-alpha/IFN-gamma/IL-1beta-stimulated human DLD1 cells after 24 hrs by luciferase reporter assay; conditions: DLD-1; summary of the method: as §1
DLD-1 [16] = assay: Inhibition of TNF-alpha/IFN-gamma/IL-1beta-induced human CXCL10 (972 bp) promoter activity expressed in human DLD1 cells assessed as reduction in IL-27 expression pretreated at 27.5 uM for 1 hr prior to 16 hrs cytokine challenge by proteome profiling method relative to untreated-control; summary of the method: as §2
[17] = target: T2, Signal transducer and activator of transcription 1-alpha/beta (Homo sapiens); assay: Inhibition of Stat1 (unknown origin) expressed human DLD1 cells assessed as reduction in TNF-alpha gene expression pretreated at 13.75 uM for 1 hr by RT-PCR method relative to untreated-control; conditions: DLD-1; summary of the method: as §3
DLD-1 [18] = assay: Inhibition of TNF-alpha/IFN-gamma/IL-1beta-induced human CXCL10 (972 bp) promoter activity expressed in human DLD1 cells assessed as reduction in CXCL1 expression pretreated at 27.5 uM for 1 hr prior to 16 hrs cytokine challenge by proteome profiling method relative to untreated-control; summary of the method: as §2
[19] = target: T1, Nuclear factor NF-kappa-B complex (Homo sapiens); assay: Inhibition of NF-kappaB (unknown origin) expressed human DLD1 cells assessed as reduction in iNOS gene expression pretreated at 13.75 uM for 1 hr by RT-PCR method relative to untreated-control; conditions: DLD-1; summary of the method: as §3
DLD-1 [20] = assay: Inhibition of TNF-alpha/IFN-gamma/IL-1beta-induced human CXCL10 (972 bp) promoter activity expressed in human DLD1 cells assessed as reduction in IL8 expression pretreated at 27.5 uM for 1 hr prior to 16 hrs cytokine challenge by proteome profiling method relative to untreated-control; summary of the method: as §2
[21] = target: T1, Nuclear factor NF-kappa-B complex (Homo sapiens); assay: Inhibition of NF-kappaB (unknown origin) expressed human DLD1 cells assessed as reduction in TNF-alpha gene expression pretreated at 13.75 uM for 1 hr by RT-PCR method relative to untreated-control; conditions: DLD-1; summary of the method: as §3
DLD-1 [22] = assay: Inhibition of TNF-alpha/IFN-gamma/IL-1beta-induced human CXCL10 (972 bp) promoter activity expressed in human DLD1 cells assessed as reduction in MIF expression pretreated at 27.5 uM for 1 hr prior to 16 hrs cytokine challenge by proteome profiling method relative to untreated-control; summary of the method: as §2
[23] = target: T2, Signal transducer and activator of transcription 1-alpha/beta (Homo sapiens); assay: Inhibition of Stat1 (unknown origin) expressed human DLD1 cells assessed as reduction in IL1-beta gene expression pretreated at 13.75 uM for 1 hr by RT-PCR method relative to untreated-control; conditions: DLD-1; summary of the method: as §3
[24] = Cytotoxicity against human DLD1 cells up to 50 uM after 48 hrs by XTT assay; conditions: dld-1, 48 h
Summary of the method: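 DLD-1 cells (RPMI 1640, 25 mM HEPES, 10% FCS, 37 °C, 5% CO2) exposed to compound for 48 h; viability read as XTT reduction to coloured formazan.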

T1 sequence (P19838 whole entry, looked up): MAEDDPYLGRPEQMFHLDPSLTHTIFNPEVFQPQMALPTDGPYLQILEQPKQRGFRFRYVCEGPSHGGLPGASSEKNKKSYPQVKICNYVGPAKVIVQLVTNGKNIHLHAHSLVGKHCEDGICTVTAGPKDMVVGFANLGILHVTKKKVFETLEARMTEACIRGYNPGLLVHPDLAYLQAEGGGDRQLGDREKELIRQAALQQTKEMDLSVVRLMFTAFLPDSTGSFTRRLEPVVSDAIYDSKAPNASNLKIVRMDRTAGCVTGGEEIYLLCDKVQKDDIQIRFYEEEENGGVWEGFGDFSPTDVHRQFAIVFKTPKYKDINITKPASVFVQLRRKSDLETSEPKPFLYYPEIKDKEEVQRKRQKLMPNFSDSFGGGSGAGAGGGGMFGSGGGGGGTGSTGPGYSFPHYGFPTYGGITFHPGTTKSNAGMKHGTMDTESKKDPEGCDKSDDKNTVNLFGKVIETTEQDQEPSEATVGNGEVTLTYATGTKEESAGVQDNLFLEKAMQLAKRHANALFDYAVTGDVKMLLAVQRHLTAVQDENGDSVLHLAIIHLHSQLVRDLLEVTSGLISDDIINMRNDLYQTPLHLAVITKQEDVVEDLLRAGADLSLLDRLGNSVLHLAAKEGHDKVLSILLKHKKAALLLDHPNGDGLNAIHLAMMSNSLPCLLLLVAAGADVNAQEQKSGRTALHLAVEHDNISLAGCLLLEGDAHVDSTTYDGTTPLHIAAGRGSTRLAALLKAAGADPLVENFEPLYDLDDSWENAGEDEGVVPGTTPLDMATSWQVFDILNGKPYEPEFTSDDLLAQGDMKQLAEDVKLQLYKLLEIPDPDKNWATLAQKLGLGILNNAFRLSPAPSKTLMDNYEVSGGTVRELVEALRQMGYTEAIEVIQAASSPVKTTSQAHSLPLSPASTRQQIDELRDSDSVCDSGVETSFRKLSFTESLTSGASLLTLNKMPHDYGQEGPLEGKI
T1 sequence (Q00653 whole entry, looked up): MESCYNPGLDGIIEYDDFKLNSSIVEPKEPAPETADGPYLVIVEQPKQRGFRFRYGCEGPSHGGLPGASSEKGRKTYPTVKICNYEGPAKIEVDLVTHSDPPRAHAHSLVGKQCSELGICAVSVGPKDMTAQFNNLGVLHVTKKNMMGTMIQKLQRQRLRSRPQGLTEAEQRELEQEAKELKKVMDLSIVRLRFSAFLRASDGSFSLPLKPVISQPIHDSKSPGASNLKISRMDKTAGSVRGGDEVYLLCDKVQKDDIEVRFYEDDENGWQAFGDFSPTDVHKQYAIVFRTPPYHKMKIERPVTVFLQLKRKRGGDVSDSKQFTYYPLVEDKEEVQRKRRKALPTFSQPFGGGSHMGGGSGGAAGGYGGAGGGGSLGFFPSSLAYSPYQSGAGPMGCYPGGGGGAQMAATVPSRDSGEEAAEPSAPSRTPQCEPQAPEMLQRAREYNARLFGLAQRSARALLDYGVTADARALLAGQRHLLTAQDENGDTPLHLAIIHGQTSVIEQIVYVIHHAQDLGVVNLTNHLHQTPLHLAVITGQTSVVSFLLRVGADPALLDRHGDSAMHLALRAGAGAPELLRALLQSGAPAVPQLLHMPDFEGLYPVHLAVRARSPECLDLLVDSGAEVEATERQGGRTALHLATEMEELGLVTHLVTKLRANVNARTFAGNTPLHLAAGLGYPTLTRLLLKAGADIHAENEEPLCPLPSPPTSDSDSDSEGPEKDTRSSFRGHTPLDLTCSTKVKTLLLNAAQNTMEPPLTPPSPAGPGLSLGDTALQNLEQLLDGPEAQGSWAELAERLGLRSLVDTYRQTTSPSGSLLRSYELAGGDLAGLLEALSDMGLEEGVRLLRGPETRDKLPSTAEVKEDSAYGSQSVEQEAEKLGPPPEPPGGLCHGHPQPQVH
T1 sequence (Q04206 whole entry, looked up): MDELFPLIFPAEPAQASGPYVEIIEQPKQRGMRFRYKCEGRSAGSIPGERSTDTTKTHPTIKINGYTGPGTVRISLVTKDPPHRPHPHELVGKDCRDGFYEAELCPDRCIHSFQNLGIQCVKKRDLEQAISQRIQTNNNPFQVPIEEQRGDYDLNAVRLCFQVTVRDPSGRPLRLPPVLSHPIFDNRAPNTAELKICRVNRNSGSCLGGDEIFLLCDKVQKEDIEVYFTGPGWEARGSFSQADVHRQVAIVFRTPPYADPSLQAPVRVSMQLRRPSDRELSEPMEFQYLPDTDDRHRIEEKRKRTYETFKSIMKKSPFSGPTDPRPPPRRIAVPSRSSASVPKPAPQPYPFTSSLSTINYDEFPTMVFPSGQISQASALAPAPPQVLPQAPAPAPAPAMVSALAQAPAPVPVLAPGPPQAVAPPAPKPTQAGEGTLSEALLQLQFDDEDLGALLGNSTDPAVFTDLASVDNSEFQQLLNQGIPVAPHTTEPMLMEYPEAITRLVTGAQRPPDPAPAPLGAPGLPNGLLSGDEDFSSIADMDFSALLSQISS

inhibition [3]: inactive
inhibition [4]: inactive
SMILES: CCCCCC(=O)O[C@@H]1C=C2CO[C@@H](O)[C@]2(O)[C@@]2(C)[C@H](O)CCC(C)(C)[C@H]12
inhibition (DLD-1 [1]): inactive
inhibition (DLD-1 [2]): inactive

inhibition [8]: Active
inhibition [10]: Active
IC50 [11]: 12.4 µM
IC50 [14]: 14.3 µM
inhibition [15]: Dose-dependent effect
inhibition [17]: Active
inhibition [19]: Active
inhibition [21]: Active
inhibition [23]: Active
SMILES: CCCCCC(=O)O[C@@H]1C=C2COC(=O)C2(O)[C@@]2(C)CCCC(C)(C)[C@H]12 (some centres undefined)
inhibition (DLD-1 [5]): Active
inhibition (DLD-1 [6]): Active
inhibition (DLD-1 [7]): Active
inhibition (DLD-1 [9]): Active
inhibition (DLD-1 [12]): Dose-dependent effect
inhibition (DLD-1 [13]): Active
inhibition (DLD-1 [16]): Active
inhibition (DLD-1 [18]): Active
inhibition (DLD-1 [20]): Active
inhibition (DLD-1 [22]): Active
Activity [24]: Non-toxic
